# S100A4 MyoIIA: S100A4-myosin IIA interaction inhibition. 360,000 tested, 0.14% active. S100A4/TAMRA-MyoIIA peptide fluorescence polarization. P26447. inhibition, % at 10.7 µM;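 active means mean inhibition of at least 70% across replicates, with every replicate also reaching that level; inconclusive means mean inhibition reaches 70% but some replicates fall short; inactive means mean inhibition below 70%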
# Target sequence (P26447 whole entry, looked up): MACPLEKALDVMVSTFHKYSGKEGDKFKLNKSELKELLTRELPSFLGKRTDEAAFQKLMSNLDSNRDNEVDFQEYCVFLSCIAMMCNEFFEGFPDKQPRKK
#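 Test system: S100A4 monomer protein; Medium: HEPES pH 7.2 with CaCl2, KCl, NaCl, DTT, Triton; Probe or stimulus: TAMRA-labelled myosin IIA heavy-chain peptide probe, 5 nM; Doses: one dose per compound; Times: polarization read 5 min after assay mix addition, stable 5–60 min; Benchmarks: neutral control DMSO, positive control TFP.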
# F508del corr: correctors of CFTR F508del function in bronchial epithelial cells | CFBE cells, YFP halide quenching; stimulated with forskolin plus potentiator P3; % fluorescence drop versus neutral controls | activity (quench increase), % at 7.58 µM | 350,000 tested, 0.36% active;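 active means mean added fluorescence quench of at least 8% versus neutral control, with both replicates also reaching 8%; inconclusive means only one of the mean or replicate conditions met; inactive means mean below 8% and not both replicates reaching 8%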;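 further: cells transiently co-express mutant CFTR-F508del with the halide-sensitive YFP; corrector assay measuring rescue of mutant channel to the surface after 24 h compound exposure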
# dFosB activator: mouse delta FosB homodimer activation; P13346; purified delta FosB, TAMRA-CDK5 oligo fluorescence polarization; percent of positive-control signal above neutral wells; activation, % at 25 µM; 340,000 tested, 0.99% active; AID 493131;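 active means mean activation above about 17%, with every replicate also reaching it, limit read from the data, passing the limit was not always enough; inconclusive means only one of the two conditions met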
# FGF22 binding: shifts melting point of recombinant human FGF22; recombinant FGF22 thermal shift, SYPRO orange fluorescence; percent of sucrose octasulfate shift, DMSO zero; activity (Tm shift, normalised), % at 9.99 µM; 340,000 tested, 1.5% active; Q9HCT0;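 active means mean Tm shift, scaled 0 neutral to 100 positive control, at about 1.3% or above, every replicate too, limit read from the data; inconclusive means no clear call, values can overlap the other calls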
# Target sequence (Q9HCT0 whole entry, looked up): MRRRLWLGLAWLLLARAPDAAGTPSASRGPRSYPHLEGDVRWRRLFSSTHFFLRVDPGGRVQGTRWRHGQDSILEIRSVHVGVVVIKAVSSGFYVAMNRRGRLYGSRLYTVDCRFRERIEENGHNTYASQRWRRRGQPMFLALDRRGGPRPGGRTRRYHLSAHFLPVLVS
# * = called active by the depositor; ? = inconclusive; / = not tested or not shown. Hits are enriched below; roughly 2.2% of the tested compounds scored in any of these assays.
SMILES,S100A4 MyoIIA,F508del corr,dFosB activator,FGF22 binding
COc1ccc(C#Cc2ccc3c(c2)[C@H]2[C@H](CCN2S(=O)(=O)c2ccc(OC)cc2)[C@@H](CO)N3C)cc1,-12,0,/,0
Cc1ccnc(NC(=O)c2cccc([N+](=O)[O-])c2C)c1,-3,0,-3,43*
COc1ccccc1C1=NOC(COC(=O)c2ccc([N+](=O)[O-])cc2)C1 (configuration not stated),-3,1,/,0
CC(=O)c1cccc(NC(=O)CSc2ccc(-c3ccc4c(c3)OCO4)nn2)c1,-10,-4,15,0
COc1ccc2c(c1)[C@]1(C(=O)N2C)C2=C(CCCC2=O)Oc2cc(C)oc(=O)c21,-1,-1,/,43*
CC(=O)Nc1ccc(NC(=O)CSc2nnc(-c3ccco3)o2)cc1,-1,-4,-1,44*
O=C(O)c1ccc(N/N=C/c2ccc(-c3ccccc3)cc2)cc1,-2,-3,-5,43
COc1ccc(S(=O)(=O)Nc2c(C)nc3nc[nH]n3c2=O)cc1,-2,-2,-5,43*
COc1ccccc1NS(=O)(=O)c1ccc(C)c(C(=O)Nc2ccc(S(=O)(=O)Nc3onc(C)c3C)cc2)c1,-3,-2,-6,0
COc1ccc(-n2nc3c(N4CCC(C(=O)NCc5ccccc5C)CC4)nnc(C)c3c2C)cc1,/,/,77*,/
C[C@@H]1CCCCO[C@H](CN(C)C(=O)Nc2ccc3c(c2)OCO3)[C@@H](C)CN([C@H](C)CO)C(=O)c2cc(NS(=O)(=O)c3cn(C)cn3)ccc2O1,-8,3,/,1
CCc1nnc(NC(=O)CCC(=O)Nc2ccc(Cl)cc2)s1,-6,-2,5,43*
CC1=NN(c2cccc(C(=O)O)c2)C(=O)/C1=C\C=C/c1ccccc1,-1,1,/,43*
C[C@@H]1CN([C@@H](C)CO)C(=O)Cc2cc(NS(C)(=O)=O)ccc2O[C@@H]1CN(C)Cc1ccc(C(F)(F)F)cc1,4,6,/,0
c1ccc(N2CCN(c3nc(-c4cccs4)nc4ccccc34)CC2)cc1,2,-2,-5,43*
O=C(C[C@H]1C[C@H]2c3cc(NC(=O)c4cccnc4)ccc3O[C@H]2[C@@H](CO)O1)NCc1cccc(F)c1,7,-1,/,0
CCCS(=O)(=O)c1nc(C)cc(C)c1S(C)(=O)=O,4,1,-7,1
O=C(O)c1cccc(N/N=C/C2=C(Cl)c3cc(Cl)ccc3SC2)c1,0,-3,-2,43*
Cc1cccc(S(=O)(=O)N2C[C@H](O)COC[C@@H]3O[C@H](CC(=O)N4CCN(C)CC4)CC[C@H]32)c1,-16,0,/,-1
CCN(c1ccc(NC(=O)COC(=O)c2ccc(C)s2)cc1)C(C)C,2,1,-5,43*
C[C@H]1CN([C@@H](C)CO)S(=O)(=O)c2ccc(C3=CCCC3)cc2O[C@H]1CN(C)Cc1ccccc1,-2,-2,/,0
CC(C)=CCN1CCN(Cc2ccc3nsnc3c2)CC1CCO (configuration not stated),0,1,-7,43*
CO[C@H]1CN(C)C(=O)c2cc(NC(=O)NC3CCCCC3)ccc2OC[C@@H](C)N(CCc2ccccc2)C[C@H]1C,1,-2,/,-1
O=[N+]([O-])c1ccc(Nc2ccc(F)cc2)nc1,/,/,-4,/
Cc1ccc(NC(=O)Cn2nnc(C(=O)NCc3ccccc3)c2N)cc1C,-5,/,-1,/
SMILES,S100A4 MyoIIA,F508del corr,dFosB activator,FGF22 binding
Cc1ccc(N(C)S(=O)(=O)c2ccc(-c3cnc(C4CC4)o3)cc2)cc1,1,8.3*,-9,0
S=c1[nH]nc(SCc2ccccc2)c2[nH]cnc12,3,2,-3,0
O=C(CCC(=O)Nc1ccc(F)cc1)N/N=C/c1ccccc1,0,2,18*,0
CO[C@H]1CN(C)C(=O)c2cc(NC(=O)c3ccccc3F)ccc2OC[C@@H](C)N(C(=O)c2ccccc2F)C[C@H]1C,-2,-2,/,0
c1cncc(-c2ccnc3ncnn23)c1,-4,1,-1,43*
O=C(c1cc2c(=O)n3ccccc3nc2s1)N1CCN(Cc2ccc3c(c2)OCO3)CC1,1,3,-6,43*
C[C@@H]1CN([C@H](C)CO)C(=O)c2cccc(NC(=O)Nc3ccc(F)cc3)c2O[C@H]1CN(C)Cc1ccc(Oc2ccccc2)cc1,7,-3,/,0
CC1CCc2c(C(=O)NCc3cccnc3)csc2C1 (configuration not stated),-3,2,-3,43*
O=C(COC(=O)CNC(=O)c1ccc(Cl)cc1Cl)NC1CC1,-4,-1,-4,43*
CN1C(=O)c2cc(NC(=O)c3ccccc3Cl)ccc2OC[C@H]2O[C@H](CC(=O)NCC(F)(F)F)CC[C@@H]21,1,/,/,0

# Screens deposited in PubChem by Broad Institute.
